Reference: ChEMBL document CHEMBL5329221, “A covalent fragment-based strategy targeting a novel cysteine to inhibit activity of mutant EGFR kinase” (RSC Med Chem, 2023)

Experiments:
[1] = molecular target: Epidermal growth factor receptor (Homo sapiens, UniProt P00533, C797S/L858R/T790M); test: Inhibition of N-terminal His6-tagged human EGFR L858R/T790M/C797S mutant expressed in Sf9 cells assessed as decrease in substrate phosphorylation incubated for 45 mins using Srctide as substrate in presence of 5uM of ATP by microplate reader analysis
[2] = molecular target: T1, Tyrosine-protein kinase JAK3 (Homo sapiens) (UniProt P52333); test: Inhibition of human JAK3 assessed as decrease in substrate phosphorylation using Srctide as substrate preincubated for 15 mins followed by substrate addition in presence of 1mM of ATP and measured after 45 mins by microplate reader analysis; conditions: time 60.0 min
T1 sequence (whole entry): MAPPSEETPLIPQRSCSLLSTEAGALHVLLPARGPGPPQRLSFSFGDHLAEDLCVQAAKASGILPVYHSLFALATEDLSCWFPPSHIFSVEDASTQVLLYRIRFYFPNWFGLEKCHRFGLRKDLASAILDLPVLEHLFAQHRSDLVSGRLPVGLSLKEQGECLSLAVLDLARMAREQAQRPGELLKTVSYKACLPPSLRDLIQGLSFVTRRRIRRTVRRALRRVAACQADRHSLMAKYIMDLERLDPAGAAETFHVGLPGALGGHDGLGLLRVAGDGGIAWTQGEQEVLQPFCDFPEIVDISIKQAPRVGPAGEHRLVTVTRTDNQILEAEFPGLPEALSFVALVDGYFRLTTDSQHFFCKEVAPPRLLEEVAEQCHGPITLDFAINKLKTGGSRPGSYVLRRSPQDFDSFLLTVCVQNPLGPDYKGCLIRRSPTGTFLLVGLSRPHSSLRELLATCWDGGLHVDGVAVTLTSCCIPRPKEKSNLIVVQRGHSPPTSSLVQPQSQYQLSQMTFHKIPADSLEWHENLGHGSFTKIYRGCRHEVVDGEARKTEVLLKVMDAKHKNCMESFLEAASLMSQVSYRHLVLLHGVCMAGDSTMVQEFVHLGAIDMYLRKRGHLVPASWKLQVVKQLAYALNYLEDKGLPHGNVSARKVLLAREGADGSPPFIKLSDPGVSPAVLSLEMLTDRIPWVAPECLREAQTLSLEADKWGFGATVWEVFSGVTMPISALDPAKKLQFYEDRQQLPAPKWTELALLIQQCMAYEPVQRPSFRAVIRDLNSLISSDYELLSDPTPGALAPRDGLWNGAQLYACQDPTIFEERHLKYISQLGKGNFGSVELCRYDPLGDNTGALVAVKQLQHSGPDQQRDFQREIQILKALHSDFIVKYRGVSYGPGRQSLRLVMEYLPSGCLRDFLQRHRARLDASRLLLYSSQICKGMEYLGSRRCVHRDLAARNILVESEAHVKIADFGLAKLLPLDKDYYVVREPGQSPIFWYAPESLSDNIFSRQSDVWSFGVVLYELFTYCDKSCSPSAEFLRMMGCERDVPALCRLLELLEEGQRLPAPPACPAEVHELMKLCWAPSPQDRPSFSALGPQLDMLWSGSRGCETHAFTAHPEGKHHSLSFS
Method in brief: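 JAK3 at 50 ng/mL was preincubated 15 min with 1 µM compound in 100 mM HEPES pH 7.4, 0.003% Brij-35, 0.004% Tween-20, 1 mM DTT. Then 1 mM ATP, 1.5 µM Srctide and 10 mM MgCl2 were added for 45 min. Mobility-shift read.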

[3] = molecular target: MAP kinase-interacting serine/threonine-protein kinase 1 (Homo sapiens) (UniProt Q9BUB5); test: Inhibition of human MNK1 assessed as decrease in substrate phosphorylation using 5FAM-KKKVSRSGLYRSPSMPENLNRPR-COOH as substrate preincubated for 15 mins followed by substrate addition in presence of 1mM of ATP and measured after 45 mins by microplate reader analysis; conditions: time 60.0 min
Method in brief: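 MNK1 at 440 ng/mL was preincubated 15 min with 1 µM compound in 100 mM HEPES pH 7.4, 0.003% Brij-35, 0.004% Tween-20, 1 mM DTT. Then 1 mM ATP, 1.5 µM FL-Peptide 10 and 10 mM MgCl2 were added for 45 min. Mobility-shift read.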

Sequence of MAP kinase-interacting serine/threonine-protein kinase 1 (Homo sapiens) (Q9BUB5 whole entry, looked up): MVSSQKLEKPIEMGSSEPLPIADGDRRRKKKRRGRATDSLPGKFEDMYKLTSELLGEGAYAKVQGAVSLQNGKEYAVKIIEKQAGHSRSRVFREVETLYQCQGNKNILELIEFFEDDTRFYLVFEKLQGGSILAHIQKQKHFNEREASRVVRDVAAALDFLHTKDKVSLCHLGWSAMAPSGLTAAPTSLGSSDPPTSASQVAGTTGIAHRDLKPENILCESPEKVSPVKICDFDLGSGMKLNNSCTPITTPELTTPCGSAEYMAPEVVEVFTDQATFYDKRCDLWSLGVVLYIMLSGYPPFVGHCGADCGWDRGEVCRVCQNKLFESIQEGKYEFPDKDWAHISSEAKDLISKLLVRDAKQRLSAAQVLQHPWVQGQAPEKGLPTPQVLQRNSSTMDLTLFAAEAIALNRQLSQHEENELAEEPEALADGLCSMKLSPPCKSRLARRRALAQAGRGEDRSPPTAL
Sequence of Epidermal growth factor receptor (P00533 25-1210 T790M/C797S/L858R limits assumed): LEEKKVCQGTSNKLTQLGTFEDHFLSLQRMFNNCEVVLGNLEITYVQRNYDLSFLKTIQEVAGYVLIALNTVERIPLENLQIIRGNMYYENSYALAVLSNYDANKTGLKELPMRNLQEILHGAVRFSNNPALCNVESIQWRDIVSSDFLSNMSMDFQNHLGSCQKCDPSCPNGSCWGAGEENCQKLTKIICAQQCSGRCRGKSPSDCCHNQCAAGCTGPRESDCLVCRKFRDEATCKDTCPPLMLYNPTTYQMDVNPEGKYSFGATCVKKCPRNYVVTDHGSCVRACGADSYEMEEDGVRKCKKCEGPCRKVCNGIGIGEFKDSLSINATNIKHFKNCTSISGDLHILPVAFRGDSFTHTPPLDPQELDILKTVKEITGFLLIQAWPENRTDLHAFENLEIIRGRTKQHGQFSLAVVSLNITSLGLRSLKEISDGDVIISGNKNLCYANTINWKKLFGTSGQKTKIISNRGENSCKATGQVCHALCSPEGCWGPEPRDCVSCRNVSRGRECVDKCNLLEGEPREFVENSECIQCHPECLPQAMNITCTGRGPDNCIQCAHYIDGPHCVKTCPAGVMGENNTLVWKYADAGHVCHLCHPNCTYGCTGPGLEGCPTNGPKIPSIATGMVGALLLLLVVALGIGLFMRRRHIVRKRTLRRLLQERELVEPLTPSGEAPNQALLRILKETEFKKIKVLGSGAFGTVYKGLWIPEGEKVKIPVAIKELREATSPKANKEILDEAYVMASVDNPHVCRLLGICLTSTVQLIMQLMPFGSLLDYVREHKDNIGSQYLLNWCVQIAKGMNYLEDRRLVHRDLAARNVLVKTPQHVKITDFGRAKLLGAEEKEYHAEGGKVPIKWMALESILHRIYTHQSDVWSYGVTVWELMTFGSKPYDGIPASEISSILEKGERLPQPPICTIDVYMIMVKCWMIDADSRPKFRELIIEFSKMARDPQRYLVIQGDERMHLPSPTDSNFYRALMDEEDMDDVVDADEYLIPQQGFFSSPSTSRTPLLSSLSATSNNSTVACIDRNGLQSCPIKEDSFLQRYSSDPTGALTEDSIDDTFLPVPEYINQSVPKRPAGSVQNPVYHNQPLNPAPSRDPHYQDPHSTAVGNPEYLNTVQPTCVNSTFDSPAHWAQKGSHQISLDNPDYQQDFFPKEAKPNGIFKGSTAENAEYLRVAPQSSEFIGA

Compound: C=CC(=O)Nc1cc(-c2cn(C)c3ccccc23)ncn1
- IC50 [1]: 599 nM
- inhibition [2]: 74.2%
- inhibition [3]: 26.5%
